According to the array DNA melting data of Ke et al. (doi:10.1101/2024.01.08.574731):

What was measured:
[1] = melting temperature; fluorescence melt of hairpins on a sequencing array, two-state fit, raised by 9.35 °C to match UV melts; settings: sodium 0.088 M
How it was run: (§1)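 Folding enthalpy and melting temperature come from bootstrapped two-state fits to Cy3 fluorescence of library hairpins carrying annealed Cy3 and quencher oligos on a sequenced MiSeq flow cell. Imaging was done in 50 mM Na-HEPES pH 8.0, 25 mM NaCl, stepping by 2.5 °C up to 60 °C, and signals were normalised to pre-quench Cy3 and to control constructs. Results of four replicates were combined by inverse variance, and fitted temperatures were raised by 9.35 °C to match UV melts.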

[2] = folding enthalpy; higher = less favourable; fluorescence melt of hairpins on a sequencing array, two-state fit; settings: sodium 0.088 M
How it was run: as §1

| Sequence | Tm [1] | folding enthalpy [2] |
| --- | --- | --- |
| GTGCTAGCGAAAGCTCAC (((..(((....)))))) | 42.1 °C | -9.59 kcal/mol |
| GTGCTAGGAAACTAGTGC (..((((....))))..) | 39.1 °C | -30.2 kcal/mol |
| GTGCTCGAAAGAGAGCAC ((((((....)))..))) | 58.2 °C | -34.2 kcal/mol |
| GTGCTCGAAAGAGCGCAC ((((((....)))..))) | 57.1 °C | -11.6 kcal/mol |
| GTGCTCGAAAGAGGCCAC ((((((....)))..))) | 35.9 °C | -16 kcal/mol |
| GTGCTCGGAAACGAACAC (((.(((....))).))) | 47.6 °C | -35.3 kcal/mol |
| GTGCTCGGAAACGAGTAC ((.((((....)))).)) | 55.4 °C | -43.8 kcal/mol |
| GTGCTCGGAAACGGGTAC ((.(.((....)).).)) | 41.9 °C | -32.8 kcal/mol |
| GTGCTGCCGAAAGGCCAC (((..(((....)))))) | 48.1 °C | -11.5 kcal/mol |
| GTGCTGGGAAACCAGCGC (.(((((....))))).) | 61.6 °C | -29.5 kcal/mol |
| GTGCTGGGAAACCGGTAC ((.(.((....)).).)) | 42.1 °C | -33.1 kcal/mol |
| GTGCTTCGAAAGAATCAC (((.(((....))).))) | 41.6 °C | -35.5 kcal/mol |
| GTGCTTGGAAACAAGCAC (((((((....))))))) | 68.1 °C | -38.7 kcal/mol |
| GTGCTTGGAAACAAGCGC (.(((((....))))).) | 61.3 °C | -32.2 kcal/mol |
| GTGGAACGAAAGTTACAC (((.(((....))).))) | 57 °C | -40.4 kcal/mol |
| GTGGAACGAAAGTTTCAC (((.(((....))).))) | 53.2 °C | -42.7 kcal/mol |
| GTGGACGAAAGTCAGCAC ((((((....)))..))) | 40.3 °C | -16.1 kcal/mol |
| GTGGACGAAAGTCATCAC ((((((....)))..))) | 36.3 °C | -13.1 kcal/mol |
| GTGGACGAAAGTCCTCAC ((((((....)))..))) | 38 °C | -9.72 kcal/mol |
| GTGGACGAAAGTCTCAC ((((((....))).))) | 46.6 °C | -20.1 kcal/mol |
| GTGGACGCGAAAGCGCAC (((..(((....)))))) | 47.8 °C | -15.4 kcal/mol |
| GTGGACGGAAACATCCAC (((((.(....).))))) | 43.6 °C | -31.8 kcal/mol |
| GTGGAGACGAAAGTCCAC (((..(((....)))))) | 47.6 °C | -22.8 kcal/mol |

| Sequence | Tm [1] | folding enthalpy [2] |
| --- | --- | --- |
| GTGGAGCGAAAGCTCAC (((.(((....)))))) | 52.1 °C | -12.1 kcal/mol |
| GTGGAGGGAAACCCCCAC ((((.((....)).)))) | 48.8 °C | -30.6 kcal/mol |
| GTGGAGGGAAACCTCCAC (((((((....))))))) | 66.5 °C | -40.9 kcal/mol |
| GTGGAGGGAAACCTTCAC (((.(((....))).))) | 47.3 °C | -31.9 kcal/mol |
| GTGGATCGAAAGATACAC (((.(((....))).))) | 55.9 °C | -44.2 kcal/mol |
| GTGGATCGAAAGATCAC (((.(((....)))))) | 48.8 °C | -13.3 kcal/mol |
| GTGGATGGAAACATCCGC (.(((((....))))).) | 56.1 °C | -28 kcal/mol |
| GTGGATGGAAACATTCAC (((.(((....))).))) | 46.6 °C | -45.5 kcal/mol |
| GTGGATGGAAACATTCGC (.(.(((....))).).) | 34.9 °C | -28.4 kcal/mol |
| GTGGATGGAAACGTCCAC (((((.(....).))))) | 53 °C | -47.6 kcal/mol |
| GTGGATTCGAAAGAACAC (((..(((....)))))) | 32 °C | -17.4 kcal/mol |
| GTGGCAGCGAAAGCTCAC (((..(((....)))))) | 43.7 °C | -12.4 kcal/mol |
| GTGGCCGAAAGGCACAC ((((((....))).))) | 63.1 °C | -15.1 kcal/mol |
| GTGGCCGAAAGGCGCCAC ((((((....)))..))) | 49 °C | -13.7 kcal/mol |
| GTGGCCGAAAGGCTTCAC ((((((....)))..))) | 33.6 °C | -12.4 kcal/mol |
| GTGGCCGCGAAAGCGCAC (((..(((....)))))) | 48.4 °C | -9.11 kcal/mol |
| GTGGCCGGAAACGACCAC ((((.((....)).)))) | 56.5 °C | -40.3 kcal/mol |
| GTGGCGGCGAAAGCCCAC (((..(((....)))))) | 54 °C | -15 kcal/mol |
| GTGGCGGGAAACCACCAC ((((.((....)).)))) | 51.5 °C | -35.4 kcal/mol |
| GTGGCGGGAAACCGCTGC (..((((....))))..) | 47.9 °C | -15.4 kcal/mol |
| GTGGCGGGAAACTGCCAC (((((.(....).))))) | 60.7 °C | -54.1 kcal/mol |
| GTGGCGGGAAACTGCCGC (.(((.(....).))).) | 53.5 °C | -22.2 kcal/mol |
